The results in this text go back to PubChem BioAssay.

Test [1] is described as follows: inhibitors of TNFa-induced NFkB p65 translocation, primary screen, imaging, HUVEC, MLSMR starter and 10KST1 sets (AID 438;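 active means inhibition above 20% together with a positive visual image hit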;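 further: compound added about 3h40 before a 20 min TNFalpha stimulation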;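 on inhibition: signal is the nuclear over cytoplasmic p65 intensity ratio per well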). The settings on record: HUVEC TNFa-induced p65 nuclear translocation; cell count: measured here: nuclei count (cytotoxicity indicator), at 2.08 µM; inhibition: at 2 µM, stronger effect = higher value, 0% TNFa-plus-vehicle, 100% no-TNFa wells.
A short description of test [2]: endothelial E-selectin expression blockers – imaging, HUVEC, immunofluorescence, MLSMR starter and 10KST1 sets, primary screen (AID 487;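 active means visually confirmed hit in the image check and inhibition above 20%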;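 on inhibition: signal is fraction of cell area covered by stained E-selectin grains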;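 on nuclei count: 100% = median nuclei count of all wells on the same plate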). Conditions: HUVEC TNFalpha-induced E-selectin immunofluorescence imaging, at 2 µM; inhibition: stronger effect = higher value; nuclei count: measured here: cell number, toxicity.
Test [3] in a line: Primary imaging screen for DUSP6 inhibitors that restore phospho-Erk in transfected HeLa cells, chemical complementation (AID 609;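 active means compounds giving at least 50% inhibition in the cell-based MKP-3 phosphatase rescue imaging test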;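 on inhibition: phospho-Erk level distribution per well compared with pooled transfected vehicle control wells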). The settings on record: HeLa MKP-3 transfected, phospho-Erk imaging KS statistic, at 10 µM, cells stimulated with TPA for 15 min.
The target of test [4] is Dual specificity protein phosphatase 6 (Homo sapiens) (UniProt Q16828). Described as above. Conditions: HeLa MKP-3 transfected, phospho-Erk imaging KS statistic; at 10 µM; stronger effect = higher value; cells stimulated with TPA for 15 min.
Dual specificity protein phosphatase 6 (Homo sapiens), sequence (Q16828 whole entry, looked up): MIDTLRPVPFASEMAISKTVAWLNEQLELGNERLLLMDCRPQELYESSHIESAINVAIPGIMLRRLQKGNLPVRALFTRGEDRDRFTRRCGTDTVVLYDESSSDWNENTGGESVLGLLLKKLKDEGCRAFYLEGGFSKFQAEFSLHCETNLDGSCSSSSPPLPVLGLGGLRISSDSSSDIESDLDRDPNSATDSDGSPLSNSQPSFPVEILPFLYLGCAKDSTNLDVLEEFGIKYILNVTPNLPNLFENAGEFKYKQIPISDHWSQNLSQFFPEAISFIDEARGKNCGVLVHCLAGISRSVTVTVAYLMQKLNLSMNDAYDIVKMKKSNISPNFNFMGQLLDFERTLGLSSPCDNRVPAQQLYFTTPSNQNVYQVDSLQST
Test [5] addresses Voltage-gated potassium channel subunit beta-2 (Rattus norvegicus) (UniProt P62483). The test is described as follows: inhibitors of rat Kvbeta2 reductase activity – biochemical, NADPH fluorescence, primary screen (AID 622;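 active means fluorescence slope higher than the sample average by over 3 SD, cut at about -0.22 in these data, passing the limit was not always enough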;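 further: slope of raw intensity against log time taken from 70 to 1610 s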). The settings on record: recombinant KvBeta, 4-cyanobenzaldehyde reduction, at 10 µM, stronger effect = higher value.
Test [6] has the same target. The test is described as follows: enhancers of rat Kvbeta2 NADPH turnover – biochemical, NADPH fluorescence, primary screen (AID 623).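 Further: fluorescence intensity change per second fitted from 20 to 320 s.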 Conditions: Recombinant KvBeta, NADPH fluorescence decrease slope, 10 min; at 10 µM; stronger effect = lower value.
Test [7] deals with Muscarinic acetylcholine receptor M4 (Homo sapiens) (UniProt P08173). The test is described as follows: M4-linked GIRK flux change, two-sided – cell-based, HEK293 M4/GIRK, thallium flux, BTC-AM, M4 allosteric agonist project, primary screen (AID 625;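 active means fluorescence slope after compound addition differing from the mean of all tested samples at 99.7% confidence, mostly higher but some lower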;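 further: thallium influx through GIRK channels coupled to M4 in HEK293 cells with BTC-AM dye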). Conditions: at 10 µM, actives lie on both sides. A digest of the protocol:
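Material: HEK293 cells with M4 receptor and GIRK channels; Times: cells overnight at 37 °C, BTC-AM loading 1 h, reads 2 min total; Technique: kinetic BTC-AM fluorescence sampled at 1 Hz, 10 s pre-addition baseline; Read-out basis: slope over 15–24 s of trace normalized to starting intensity; Controls: carbachol positive, DMSO negative.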

Test [8] can be described thus: inhibitors of larval lipid processing in zebrafish, primary screen, whole organism, PED6 fluorescence, gall bladder and intestine (AID 686;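 active means a full or partial loss of lipid-probe fluorescence in the fish gall bladder, intestine or both, judged by eye; inactive means no fluorescence loss, or compound toxic to the fish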;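 further: larvae 5 to 7 days old with five fish per well; signal comes from phospholipase A2 cleavage of quenched PED6 carried via bile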). The settings on record: Zebrafish larvae PED6 lipid processing, fluorescence scoring; screened at 20 µM (by protocol). The method, boiled down:
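Incubation: overnight exposure of larvae to compound plus PED6 / Test system: live zebrafish larvae aged 5-7 days, whole organism / Amount: 5 larvae per well / Read-out basis: visual per-well fluorescence inhibition score / Signal: visual fluorescence microscopy scoring of gall bladder, gut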

Test [9] is described as follows: loss of swimming-algae plug formation – whole organism, Chlamydomonas reinhardtii, WT vs cilia-less mutant, absorbance, 96-well, primary screen (AID 463189;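 active means inhibition at or above 50% relative to wild type and mutant plate controls; inactive means inhibition below 50%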;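 further: 0% = wild type cc124 cells in DMSO and 100% = ciliumless bld1 mutant cells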). The settings on record: Chlamydomonas reinhardtii gravitaxis, OD600 absorbance, 2 days; at 10 µM; stronger effect = higher value.
[10] abbreviates: measured here: cell density z-score.
[11] abbreviates: measured here: nuclear c-Myc green intensity z-score.
Where [12] appears, read: measured here: nuclear pErk red intensity z-score, stronger effect = higher value.

Calls of active or inactive are those of the source.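 How the source made its calls, unless noted: active means NADPH fluorescence slope more negative than the mean of all samples by about 3 SD, 99.7% confidence; inactive means the rest.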

Muscarinic acetylcholine receptor M4 (Homo sapiens), sequence (P08173 whole entry, looked up): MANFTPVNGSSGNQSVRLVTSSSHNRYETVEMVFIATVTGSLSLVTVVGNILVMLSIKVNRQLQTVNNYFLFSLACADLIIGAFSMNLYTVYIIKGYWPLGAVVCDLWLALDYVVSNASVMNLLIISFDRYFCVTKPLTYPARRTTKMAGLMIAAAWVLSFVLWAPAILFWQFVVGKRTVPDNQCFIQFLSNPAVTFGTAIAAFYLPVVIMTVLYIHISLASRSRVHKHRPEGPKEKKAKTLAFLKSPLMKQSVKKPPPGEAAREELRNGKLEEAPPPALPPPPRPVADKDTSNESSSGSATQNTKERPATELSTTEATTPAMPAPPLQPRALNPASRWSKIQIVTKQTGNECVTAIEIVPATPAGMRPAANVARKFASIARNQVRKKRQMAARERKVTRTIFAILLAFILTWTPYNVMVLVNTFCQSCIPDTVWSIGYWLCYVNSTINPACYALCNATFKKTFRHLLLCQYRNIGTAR
Voltage-gated potassium channel subunit beta-2 (Rattus norvegicus), sequence (P62483 whole entry, looked up): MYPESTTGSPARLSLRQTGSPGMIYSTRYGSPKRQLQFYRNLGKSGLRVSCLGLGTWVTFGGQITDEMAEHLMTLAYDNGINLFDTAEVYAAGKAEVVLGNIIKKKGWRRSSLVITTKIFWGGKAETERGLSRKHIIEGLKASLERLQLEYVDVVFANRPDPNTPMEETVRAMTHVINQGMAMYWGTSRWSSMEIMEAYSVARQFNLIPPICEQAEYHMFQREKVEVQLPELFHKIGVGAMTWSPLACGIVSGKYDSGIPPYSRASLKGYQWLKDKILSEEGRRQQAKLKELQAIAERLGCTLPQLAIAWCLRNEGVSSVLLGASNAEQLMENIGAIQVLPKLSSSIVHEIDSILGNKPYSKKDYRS

Regarding `COc1cccc(NC(=O)C2CC(=O)n3cnnc3S2)c1` (centres undefined), the cell count in test [1] turned out to be 518. Besides, the inhibition is -3.8% (inactive) in test [1], 12.1% (inactive) in test [2], 35.7% (inactive) in [4] and 40.5% (inactive) in [9]. The same compound showed a nuclei count in test [2] of 177%. Moreover, the figures for the z-score in test [3] (setting [10]), in test [3] (setting [11]) and in test [3] (setting [12]) were 0.777, -1.1 and -0.46, respectively. The fluorescence slope in [5] is -0.339 (inactive); in test [7], 0.00822 (inactive). Besides, in test [6], the NADPH fluorescence slope was -2.8e-05 (inactive). The call in test [8] was inactive.
For `Clc1ccccc1CN(Cc1ccccc1)c1ncnc2nc[nH]c12`, in test [1], the cell count stood at 523. Further, the inhibition was 7.2% (inactive) in [1], 5.3% (inactive) in test [2], 1.63% (inactive) in test [4] and 38.7% (inactive) in test [9]. Further, the nuclei count in [2] was 93%. Besides, the z-score is -3.05 in test [3] (setting [10]), 1.38 in [3] (setting [11]) and 0.29 in [3] (setting [12]). For the same compound, the values for the fluorescence slope in test [5] and in [7] were -0.481 (inactive) and 0.00447 (inactive), respectively. Also, in [6], the NADPH fluorescence slope is -4.9e-05 (inactive). For the same compound, in test [8], the result was inactive.
`Clc1ccc(-n2ncc3c(NCc4ccco4)ncnc32)cc1`: the cell count in test [1] stood at 582. The inhibition is -17.4% (inactive) in test [1], 19.7% (inactive) in test [2], 19.4% (inactive) in test [4] and 45.5% (inactive) in test [9]. The compound further returned a nuclei count in test [2] of 154%. The z-score was 0.502 in [3] (setting [10]), -0.386 in [3] (setting [11]) and 0.00112 in [3] (setting [12]). Besides, the fluorescence slope is -0.339 (inactive) in test [5] and 0.00727 (inactive) in [7]. In test [6], the NADPH fluorescence slope is -2.6e-05 (inactive). Further, the compound was classed as inactive in [8].
For `O=C1C2ON(c3ccccc3)C(c3cccnc3)C2C(=O)N1c1ccc(Cl)c(Cl)c1` (centres undefined), the cell count in test [1] stood at 666. In addition, the inhibition is -5.7% (inactive) in test [1], -61.8% (inactive) in test [2], -5.62% (inactive) in test [4] and 11.2% (inactive) in [9]. Moreover, the nuclei count in [2] was determined as 147%. Besides, the figures for the z-score in test [3] (setting [10]), in test [3] (setting [11]) and in [3] (setting [12]) were -0.87, 0.124 and -0.00603, respectively. Moreover, the fluorescence slope is -0.479 (inactive) in [5] and 0.00562 (inactive) in [7]. Further, the NADPH fluorescence slope in test [6] is -2.8e-05 (inactive). Also, in [8], the outcome was inactive.
For the compound `Cn1c(=O)c2c(nc(Br)n2Cc2ccc3ccccc3c2)n(C)c1=O`, in [1], the cell count stood at 623. Moreover, the inhibition in [1] was -9.2% (inactive); in test [2] it was -12.5% (inactive); in test [4] it was -8.95% (inactive); in [9], 5.52% (inactive). The nuclei count in test [2] is 163%. Besides, the figures for the z-score in test [3] (setting [10]), in test [3] (setting [11]) and in test [3] (setting [12]) were -0.362, -0.997 and 0.811, respectively. For the same compound, the values for the fluorescence slope in test [5] and in test [7] were -0.5 (inactive) and 0.00605 (inactive), respectively. Also, the NADPH fluorescence slope in [6] is -5.2e-05 (inactive). Further, in test [8], the compound was classed as inactive.
Take `CCc1nc(NCC(C)C)c(C#N)c2c1COC(C)(C)C2`: the cell count in test [1] came out at 547. In addition, the inhibition in test [1] was 7.2% (inactive); in test [2], -13.8% (inactive); in test [4], -9.91% (inactive); in test [9], -8.36% (inactive). In [2], this compound gave a nuclei count of 106%. Besides, the z-score in [3] (setting [10]) is -2.04; in [3] (setting [11]) it was -0.00331; in [3] (setting [12]), 2.22. For the same compound, the fluorescence slope in test [5] was -0.203 (inactive); in [7], 0.00805 (inactive). Besides, in test [6], the NADPH fluorescence slope is 2.4e-07 (inactive). In [8], the compound was classed as inactive.
On to `Cc1cccc(-c2nnc3n2N=C(c2ccccc2)CS3)c1`, for which the cell count in test [1] is 713. In addition, the inhibition in [1] is 6.8% (inactive); in test [2] it was -55.5% (inactive); in test [4], 16.8% (inactive); in test [9], 44.7% (inactive). In test [2], this compound showed a nuclei count of 169%. In addition, the z-score in [3] (setting [10]) was 0.462; in [3] (setting [11]), -0.93; in [3] (setting [12]) it was 1.32. Also, the fluorescence slope in [5] was -0.415 (inactive); in test [7] it was 0.00492 (inactive). Moreover, in test [6], the NADPH fluorescence slope is -6.7e-05 (inactive). Further, the compound was classed as inactive in test [8].
For `CC(C)CNc1nc2c(c(=O)n(C)c(=O)n2C)n1Cc1cccc(Br)c1`, the cell count in test [1] was 696. Further, the inhibition in test [1] is 0.6% (inactive); in test [2], -160% (inactive); in [4] it was 7.93% (inactive); in test [9], 13.3% (inactive). Further, in test [2], the nuclei count stood at 174%. Moreover, the z-score in [3] (setting [10]) is 0.789; in test [3] (setting [11]) it was -0.339; in test [3] (setting [12]) it was -0.433. In addition, the fluorescence slope is -0.498 (inactive) in test [5] and 0.00519 (inactive) in [7]. Also, the NADPH fluorescence slope in [6] is -3.9e-05 (inactive). The result in test [8] was inactive.
Regarding `CCC(C)Nc1nc(OC)nc(N(C)C#N)n1` (centres undefined), the cell count in [1] worked out at 675. The inhibition was 7.6% (inactive) in [1], -32.5% (inactive) in [2], -9.53% (inactive) in test [4] and 3.27% (inactive) in test [9]. In [2], this compound yielded a nuclei count of 130%. For the same compound, the z-score in test [3] (setting [10]) is 0.721; in test [3] (setting [11]), 0.541; in [3] (setting [12]), 0.135. In addition, the fluorescence slope in test [5] was -0.431 (inactive); in test [7] it was 0.00571 (inactive). Moreover, in test [6], the NADPH fluorescence slope was -5.5e-05 (inactive). Besides, in test [8], the compound was classed as inactive.
Take `O=C(O)c1cc2sccc2s1`: the cell count in test [1] was determined as 643. Further, the inhibition in [1] is 0% (inactive); in [2], 23.1% (inactive); in [4], -6.48% (inactive); in test [9] it was -3.38% (inactive). This compound yielded a nuclei count in test [2] of 160%. Further, the values for the z-score in test [3] (setting [10]), in test [3] (setting [11]) and in test [3] (setting [12]) were 0.481, -0.0742 and -0.912, respectively. The fluorescence slope in test [5] is -0.465 (inactive); in test [7], 0.005 (inactive). Further, the NADPH fluorescence slope in test [6] was -2.7e-05 (inactive). Further, the compound was classed as inactive in [8].
On to `Nc1nc2n(n1)C(c1cccs1)CC(c1ccc(Br)cc1)N2` (centres undefined), for which the cell count in [1] was determined as 409. Further, the inhibition is -1% (inactive) in test [1], -13.7% (inactive) in [2], 5.65% (inactive) in test [4] and 21.9% (inactive) in test [9]. The nuclei count in test [2] is 149%. For the same compound, the z-score in test [3] (setting [10]) is -0.806; in test [3] (setting [11]), 0.38; in test [3] (setting [12]), 0.438. Besides, the fluorescence slope in test [5] was -0.443 (inactive); in test [7], 0.0057 (inactive). Moreover, the NADPH fluorescence slope in test [6] is -9.3e-05 (inactive). Moreover, in [8], the compound was classed as inactive.
For the compound `CCCC(CCC(=O)Nc1ccc(C(=O)OCC)cc1)C(=O)O` (centres undefined), the cell count in test [1] was 368. Also, the inhibition was -0.1% (inactive) in [1], -147% (inactive) in test [2], 20.2% (inactive) in test [4] and -0.026% (inactive) in test [9]. In test [2], this compound displayed a nuclei count of 152%. The z-score in test [3] (setting [10]) was -0.648; in test [3] (setting [11]), 0.519; in test [3] (setting [12]), -0.661. Besides, the fluorescence slope is -0.484 (inactive) in [5] and 0.0051 (inactive) in test [7]. Also, the NADPH fluorescence slope in test [6] was -4.5e-05 (inactive). The call in test [8] was inactive.
`COc1ccc(CCn2c(=N)c(C(=O)NCc3ccco3)cc3c(=O)n4ccccc4nc32)cc1OC`: the cell count in test [1] worked out at 633. Besides, the inhibition in [1] was -2.8% (inactive); in test [2], -94.3% (inactive); in test [4] it was 14.4% (inactive); in test [9], -2.16% (inactive). For the same compound, the nuclei count in test [2] was determined as 174%. In addition, the z-score was 1.26 in [3] (setting [10]), -0.19 in test [3] (setting [11]) and 0.299 in test [3] (setting [12]). In addition, the fluorescence slope was -0.507 (inactive) in test [5] and 0.00335 (inactive) in test [7]. For the same compound, the NADPH fluorescence slope in test [6] is -2.1e-05 (inactive). Moreover, the compound was classed as inactive in [8].
